Measured values taken from PMC2909692 (Nuclear medicine and biology, 2010).
Where “and” joins values, the source holds several entries; their conditions need not be identical. Equal values may be shown once. Read-outs that look alike come from different tables or passages of the source.

Key:
VMAT2 = VMAT2 (Rattus norvegicus, UniProt Q01827); experiment: small animal PET imaging with [18F]AV-133 in 6-OHDA unilateral lesioned rats; assay type: in vivo
Summary of the method: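 Male Sprague Dawley rats with a unilateral left 6-OHDA lesion passed an apomorphine rotation check (0.05 mg/kg s.c., day 21). Under 1.5-2.5% isoflurane, each received [18F]AV-133 (50-57 MBq) by tail vein and was imaged dynamically for 4 hrs (5 min frames, then 15 min frames). ROI analysis on reconstructed images gave % change = ((R striatum − cerebellum) − (L striatum − cerebellum))/(R striatum − cerebellum) × 100.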

SERT [1] = molecular target: T1, SERT (Rattus norvegicus, UniProt P31652); assay type: in vivo
Summary of the method: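 Rats under 1.5-2.5% isoflurane were scanned on a Philips Mosaic animal PET after tail-vein [18F]FPBM (37-51 MBq lesioned; 43-57 MBq normal controls). Dynamic acquisition ran 4 hrs: 5-min frames for 2 hrs, then 15-min frames. Lesioned rats were apomorphine-screened (0.05 mg/kg s.c.) and rescanned 7-20 days later. ROI time-activity points were summed per region; left-striatum change = ((R−CB)−(L−CB))/(R−CB)×100.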

SERT [2] = molecular target: T1, SERT; experiment: quantitative in vitro autoradiography with [18F]FPBM on rat brain sections; assay type: binding; settings: n = 3
Summary of the method: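 Coronal 20 μm cryostat sections from left-lesioned (6-OHDA) male Sprague Dawley rat brains were preincubated for 20 min at room temperature in 50 mM Tris/120 mM NaCl, pH 7.4, then dried. They were incubated for 1 hr at room temperature in that buffer containing [18F]FPBM (166-178 Bq/μL), rinsed cold 2 × 45 min, and exposed to film for 24 hrs with calibration standards. % change = ((R − cerebellum) − (L − cerebellum))/(R − cerebellum) × 100, averaged over rostral-striatum sections.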

SERT [3] = molecular target: T1, SERT; experiment: regional brain biodistribution of [18F]FPBM in PCA-treated and control rats; assay type: in vivo; settings: 60 min, n = 6
Summary of the method: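 Male Sprague Dawley rats (12, split into two groups) received PCA 5 mg/kg i.p. or saline daily for 2 consecutive days. Six days later they were given [18F]FPBM i.v. and killed under isoflurane 60 min post-injection. Radioactivity distribution was measured in brain regions only, not peripheral organs.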

[4] = molecular target: serotonin transporter (SERT); settings: read-out: Ki (affinity); in vitro binding assays; ref [23]-[25]; cited from earlier work
[5] = normal rats, ref [23]-[25], cited from earlier work
[6] = molecular target: dopamine transporter (DAT) (Rattus norvegicus, UniProt P23977); experiment: quantitative in vitro autoradiography with [125I]IPT on rat brain sections; assay type: binding
Summary of the method: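 Brains from lesioned rats were frozen in OCT, and 20 μm coronal cryosections were desiccated 2 hrs at 4 °C, then stored at −70 °C. Sections were preincubated 20 min at room temperature in 50 mM Na2HPO4/0.32 M sucrose pH 7.4, then incubated 2 hrs with [125I]IPT (13-19 Bq/μL). Rinses: cold buffer 2 × 30 min, then cold water. Film exposure was 24 hrs with 125I homogenate standards (0.04-1.48 kBq/mg). Change = ((R−CB)−(L−CB))/(R−CB)×100, averaged over sections.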

dopamine transporter (DAT), sequence (P23977 whole entry): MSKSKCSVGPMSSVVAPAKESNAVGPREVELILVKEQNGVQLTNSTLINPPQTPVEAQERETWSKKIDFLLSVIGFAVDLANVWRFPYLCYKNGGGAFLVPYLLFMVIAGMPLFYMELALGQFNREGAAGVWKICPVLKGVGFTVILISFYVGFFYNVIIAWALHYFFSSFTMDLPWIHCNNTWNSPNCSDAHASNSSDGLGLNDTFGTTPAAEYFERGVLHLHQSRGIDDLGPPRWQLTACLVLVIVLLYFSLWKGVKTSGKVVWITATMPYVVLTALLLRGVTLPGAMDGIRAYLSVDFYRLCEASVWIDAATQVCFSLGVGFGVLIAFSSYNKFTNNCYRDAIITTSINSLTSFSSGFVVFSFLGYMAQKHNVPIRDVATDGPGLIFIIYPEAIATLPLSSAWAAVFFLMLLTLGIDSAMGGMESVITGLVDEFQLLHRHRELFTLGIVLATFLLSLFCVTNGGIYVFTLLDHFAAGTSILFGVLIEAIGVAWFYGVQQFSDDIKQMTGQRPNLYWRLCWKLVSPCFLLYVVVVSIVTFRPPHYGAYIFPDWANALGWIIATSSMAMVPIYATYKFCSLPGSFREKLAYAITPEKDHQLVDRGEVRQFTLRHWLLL
VMAT2, sequence (Q01827 whole entry): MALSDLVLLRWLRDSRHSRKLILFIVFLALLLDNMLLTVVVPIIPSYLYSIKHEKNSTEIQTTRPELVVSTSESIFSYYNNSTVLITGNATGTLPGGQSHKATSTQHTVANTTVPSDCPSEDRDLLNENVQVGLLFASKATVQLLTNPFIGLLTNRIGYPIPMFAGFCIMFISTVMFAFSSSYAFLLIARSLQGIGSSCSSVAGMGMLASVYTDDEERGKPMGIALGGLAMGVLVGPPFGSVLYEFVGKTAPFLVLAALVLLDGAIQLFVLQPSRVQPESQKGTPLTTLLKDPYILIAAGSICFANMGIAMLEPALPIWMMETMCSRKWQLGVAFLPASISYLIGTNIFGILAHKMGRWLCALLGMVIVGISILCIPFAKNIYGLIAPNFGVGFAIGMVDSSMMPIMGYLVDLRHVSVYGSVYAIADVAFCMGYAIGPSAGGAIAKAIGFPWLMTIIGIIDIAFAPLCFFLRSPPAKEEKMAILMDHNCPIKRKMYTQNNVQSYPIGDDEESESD
T1 sequence (P31652 whole entry): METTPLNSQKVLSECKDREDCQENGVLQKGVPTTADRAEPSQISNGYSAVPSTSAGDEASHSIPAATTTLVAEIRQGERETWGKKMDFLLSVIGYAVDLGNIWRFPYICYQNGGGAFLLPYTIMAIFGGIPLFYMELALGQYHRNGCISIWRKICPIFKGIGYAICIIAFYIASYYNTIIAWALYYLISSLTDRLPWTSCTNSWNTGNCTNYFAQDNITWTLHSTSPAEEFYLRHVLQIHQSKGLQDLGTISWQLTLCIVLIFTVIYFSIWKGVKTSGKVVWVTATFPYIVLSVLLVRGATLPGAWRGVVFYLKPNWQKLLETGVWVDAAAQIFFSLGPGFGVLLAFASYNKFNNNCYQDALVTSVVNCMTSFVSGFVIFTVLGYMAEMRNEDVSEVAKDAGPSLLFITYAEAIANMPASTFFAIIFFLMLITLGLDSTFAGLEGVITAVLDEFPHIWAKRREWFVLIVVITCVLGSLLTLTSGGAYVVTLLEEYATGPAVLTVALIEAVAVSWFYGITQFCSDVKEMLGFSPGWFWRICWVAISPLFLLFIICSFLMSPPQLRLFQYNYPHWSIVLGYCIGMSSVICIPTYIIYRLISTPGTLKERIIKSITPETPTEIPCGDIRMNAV

COc1cc2c(cc1OCCCF)CCN1CC(CC(C)C)C(O)CC21 (single isomer, unassigned; (+)) [[^18F]AV-133, (+)-2-Hydroxy-3-isobutyl-9-(3-fluoropropoxy)-10-methoxy-1,2,3,4,6,7-hexahydro-11bH-benzo[a]quinolizine]
percent binding change in the left striatum (PET) (VMAT2; 6-OHDA lesioned rat #1, n = 1): −87%
percent binding change in the left striatum (PET) (VMAT2; 6-OHDA lesioned rat #2, n = 1): −72%
percent binding change in the left striatum (PET) (VMAT2; 6-OHDA lesioned rat #3, n = 1): −91%

CN(C)Cc1cc(OCCC[18F])ccc1Sc1ccccc1N [[^18F]FPBM, 2-(2′-((dimethylamino)methyl)-4′-(3-[^18F]-fluoropropoxy)phenylthio)benzenamine]
percent binding change in the left striatum (PET), individual scans (SERT [1]; 6-OHDA lesioned rat #1, 10 days between scans): −12% and −10%
average percent binding change in the left striatum (PET) (SERT [1]; 6-OHDA lesioned rat #1, n = 2 scans): −11%
percent binding change in the left striatum (PET), individual scans (SERT [1]; 6-OHDA lesioned rat #2, 20 days between scans): −1% and −7%
average percent binding change in the left striatum (PET) (SERT [1]; 6-OHDA lesioned rat #2, n = 2 scans): −4%
percent binding change in the left striatum (PET), individual scans (SERT [1]; 6-OHDA lesioned rat #3, 7 days between scans): −42% and −44%
average percent binding change in the left striatum (PET) (SERT [1]; 6-OHDA lesioned rat #3, n = 2 scans): −43%
percent binding change in the left striatum (PET), individual rats (SERT [1]; normal control rats, individual values): +4.5% and −3.5%
average percent binding change in the left striatum (PET) (SERT [1]; normal control rats, n = 2 separate rats, left vs right striatum): +0.5%
averaged percent binding reduction of the left rostral striatum brain sections (in vitro autoradiography) (SERT [2]; 6-OHDA lesioned rat #1, rostral striatum sections): −5.9%
averaged percent binding reduction of the left rostral striatum brain sections (in vitro autoradiography) (SERT [2]; 6-OHDA lesioned rat #2, rostral striatum sections): +2.3%
averaged percent binding reduction of the left rostral striatum brain sections (in vitro autoradiography) (SERT [2]; 6-OHDA lesioned rat #3, rostral striatum sections): −37.3%
ratio vs. CB ± SD, cerebellum (SERT [3]; PCA-treated rats): 1.00 ± 0.34
ratio vs. CB ± SD, cortex (SERT [3]; PCA-treated rats): 1.93 ± 0.58
ratio vs. CB ± SD, hippocampus (SERT [3]; PCA-treated rats): 2.29 ± 0.56
ratio vs. CB ± SD, hypothalamus (SERT [3]; PCA-treated rats): 3.87 ± 0.88
ratio vs. CB ± SD, remainder (SERT [3]; PCA-treated rats): 2.27 ± 0.53
ratio vs. CB ± SD, striatum (SERT [3]; PCA-treated rats): 2.90 ± 1.00
ratio vs. CB ± SD, cerebellum (SERT [3]; control rats): 1.00 ± 0.33
ratio vs. CB ± SD, cortex (SERT [3]; control rats): 3.39 ± 1.28
ratio vs. CB ± SD, hippocampus (SERT [3]; control rats): 3.09 ± 1.10
ratio vs. CB ± SD, hypothalamus (SERT [3]; control rats): 4.61 ± 1.44
ratio vs. CB ± SD, remainder (SERT [3]; control rats): 3.12 ± 1.12
ratio vs. CB ± SD, striatum (SERT [3]; control rats): 3.70 ± 1.21
Ki [4]: 0.38 nM
brain uptake ([5]; 2 min post-injection): 0.99 % dose/g
target to non-target ratio ([5]; 120 min post-injection): 7.7

COC(=O)C1C(c2ccc(Cl)cc2)CC2CCC1N2CC=C[125I] (stereo not drawn) [[^125I]IPT, N-(3′-[^125I]-iodopropen-2′-yl)-2-beta-carbomethoxy-3-beta-(4-chlorophenyl) tropane]
percent change in binding in the left striatum (in vitro autoradiography) ([6]; 6-OHDA lesioned rat #1): −66%
percent change in binding in the left striatum (in vitro autoradiography) ([6]; 6-OHDA lesioned rat #2): −56%
percent change in binding in the left striatum (in vitro autoradiography) ([6]; 6-OHDA lesioned rat #3): −81%
